ANO1 block = blocks the mouse calcium-activated chloride channel TMEM16A; Q8BHY3; AID 588511; 310,000 compounds, 1.2% hits; HEK293 TMEM16A/YFP iodide influx fluorescence, ionomycin; normalized B-score (activity score, 25-100; higher = stronger inhibition) at 10 µM;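 active = ratio plate-corrected score three or more library SD toward inhibition, starting fluorescence score within five deviations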;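 also: score derived from kinetic fluorescence span divided by baseline fluorescence per well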
TAAR1 antagonist = human TAAR1 antagonism; inhibition, % at 3 µM; 360,000 compounds, 1.5% hits; CHO RD-HGA16 TAAR1, Fluo-8 calcium fluorescence, antagonist; Q96RJ0;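 active = inhibition above a per-plate cutoff, the mean inhibition of test compounds on that plate plus 3 SD, cut at about 49% in these data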;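 also: 0% = DMSO plus EC80 beta-PEA response and 100% = DMSO alone without agonist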
Target sequence (Q96RJ0 whole entry, looked up): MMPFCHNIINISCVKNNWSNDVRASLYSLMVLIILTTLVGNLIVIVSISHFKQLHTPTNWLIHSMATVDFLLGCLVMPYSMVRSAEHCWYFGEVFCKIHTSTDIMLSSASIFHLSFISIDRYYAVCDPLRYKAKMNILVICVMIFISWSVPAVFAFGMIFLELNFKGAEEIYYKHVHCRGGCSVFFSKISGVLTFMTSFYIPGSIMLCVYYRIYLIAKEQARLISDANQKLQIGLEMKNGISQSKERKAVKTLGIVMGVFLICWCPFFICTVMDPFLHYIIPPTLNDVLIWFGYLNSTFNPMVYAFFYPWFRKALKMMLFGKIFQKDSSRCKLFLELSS
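test system = CHO RD-HGA16 cells bearing hTAAR1 | replication = singlicate | controls = DMSO-only wells and EC80 β-PEA-stimulated wells | reagent = EC80 β-phenethylamine stimulus | read-out basis = percent inhibition of PEA-evoked calcium signal, max/basal emission ratio | schedule = seeding 17-24 h prior, 75-min 37 °C, 30-min RT dye loading | signal = kinetic Fluo-8 calcium fluorescence measurement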
TAAR1 agonist = human TAAR1 agonism; Q96RJ0; CHO RD-HGA16 TAAR1, Fluo-8 calcium fluorescence; vehicle wells 0%, saturating PEA agonist 100%; activation, % at 3 µM; 360,000 compounds, 0.99% hits; AID 624467;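 active = activation above the mean activation of all test compounds in the run plus 3 SD, cut at about 38% in these data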
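Assay system: CHO-derived RD-HGA16 cells with stable Gα16 and human TAAR1; timing: 17-24 h seeding, 75 min 37 °C dye, 30 min RT; read-out: % activation from peak over basal fluorescence ratio, DMSO-to-PEA scaled; measured by: kinetic Fluo-8 calcium fluorescence; benchmarks: low control DMSO, high control PEA (EC100); doses: 3 µM single concentration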
ANO1 activ = activates or potentiates the mouse TMEM16A chloride channel. Q8BHY3. HEK293 TMEM16A/YFP-H148Q/I152L, iodide quench fluorescence; hits give low values. B-score at 10 µM. 340,000 compounds, 0.3% hits;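 active = fluorescence-ratio B-score plate-corrected deviation score at least 3 library SD below zero, with starting fluorescence score within 5 deviations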;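 also: channel opened by trigger with iodide after compound preincubation; score built on the fluorescence ratio of max minus min over baseline; more negative score means more quench and so TMEM16A activation or potentiation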
CRFR2-BP ag = CRF-BP/CRF-R2 complex agonism; HEK293 CRF-R2/CRF-BP, calcium dye fluorescence (FLIPR); percent of saturating CRF peptide response; 350,000 compounds, 0.46% hits; activation, % at 13.2 µM; AID 588473;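 active = activation of at least 50%, plus an integration ratio under a set limit after plate pattern correction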;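 also: plate controls were neutral control wells without compound for no effect and CRF at EC100 for full effect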
CRFR2-BP antag = blocks CRF-induced signaling of the CRF-BP/CRF-R2 complex; HEK293 CRF-R2/CRF-BP, CRF-induced calcium fluorescence; inhibition, % at 11.8 µM; 350,000 compounds, 0.59% hits;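 active = inhibition of the ligand-induced calcium signal above about 50% at the single tested concentration, limit read from the data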
The depositor's hits bear a star; i = inactive; · = no result given. Hits are enriched below; roughly 3.9% of the tested compounds scored in any of these assays.

SMILES | ANO1 block | TAAR1 antagonist | TAAR1 agonist | ANO1 activ | CRFR2-BP ag | CRFR2-BP antag
COc1cc(OC)c(/C=C2\SC(=O)N(CC(=O)Nc3ccccc3F)C2=O)c(OC)c1 | i | -14 | 4 | i | 2 | -6
Cc1cc(C)cc(NC(=O)CSCc2nc3c(nnn3Cc3ccc(F)cc3)c(=O)[nH]2)c1 | 25* | -3 | 10 | i | -1 | -4
NS(=O)(=O)c1ccc(CCNCc2ccccc2OCc2ccc(F)cc2)cc1 | i | -10 | 4 | i | -1 | 5
O=C(O)CCCCCN1C(=O)/C(=C/c2cn(-c3ccccc3)nc2-c2cccs2)SC1=S | · | 14 | 0 | i | 9 | 13
CCOC(=O)c1ccc(NC(=O)c2cccc(S(=O)(=O)N3c4ccccc4CC3C)c2)s1 (stereo not given) | i | 63* | 0 | i | 2 | 3
COc1ccccc1CNC(=O)Nc1nc(C(N)Cc2ccc(Cl)cc2)cs1 (stereo not given) | · | 51* | 45* | · | · | ·
c1ccc2c(c1)CCN2CCN1CCc2ccccc21 | i | 1 | 2 | -17* | 1 | 1
COc1cc(SC)ccc1C(=O)Nc1cccc(C2OCCCO2)c1 | i | 16 | 1 | i | -2 | -5
O=[N+]([O-])c1ccc(O)c(/C=N\N=C2c3ccccc3-c3ccccc32)c1 | i | -12 | 8 | i | 84* | 74*
O=C(Nc1ccc(F)cc1)Nc1ccc(NC(=O)c2ccccc2O)cc1 | i | 58* | 41* | i | 1 | -5
CN(C)c1ccc(C(C(=O)NCC2CCCO2)N(C(=O)c2snc(C(N)=O)c2N)c2ccccc2)cc1 (stereo not given) | i | 52* | 22 | i | 0 | 7
CCCN(C)C[C@@H]1OCc2cnnn2CCCC(=O)N([C@H](C)CO)C[C@H]1C | · | -14 | 0 | · | 9 | 6
COc1ccc(OCc2nnc(SCC(=O)Nc3ccccc3Cl)o2)cc1 | i | -9 | -1 | i | 1 | -34
O=C(Cc1ccccc1F)Nc1nc(-c2cccs2)cs1 | 25* | 35 | 10 | i | -2 | 2
CN(Cc1ccccn1)C(=O)C1CCC(=O)N(Cc2cccc(C(F)(F)F)c2)C1 (stereo not given) | i | -15 | 2 | i | 5 | 53*
Cc1cc(NC(=O)C(C)C)ncc1NC(=O)CCc1ccccc1 | i | -14 | 10 | i | 141* | -126
COC(=O)c1c(NC(=O)CN2CCC3(O)CCCCC3C2c2ccc(OC)cc2OC)sc(C)c1C (stereo not given) | i | -24 | 1 | i | 2 | 6
C=CCNC(=S)N(C)[C@H]1C[C@H]2c3[nH]c4c(-c5ccccc5)cccc4c3CCN2C(=O)[C@H]1[C@H](C)O | · | 38 | 15 | · | · | ·
O=C(OC1CCOC1=O)c1ccc(Cl)c(S(=O)(=O)N2CCOCC2)c1 (stereo not given) | · | -3 | 1 | i | 0 | 3
CC1CC(C)(C)N(C(=O)CSc2ccc(-c3ccc(F)cc3)nn2)c2ccccc21 (stereo not given) | 100* | 32 | -1 | i | -1 | -25
CC(=O)C1(O)CCC2C3CC(C)C4=CC(=O)C=CC4(C)C3(F)C(O)CC21C (stereo not given) | · | -18 | 2 | i | 5 | 79*
CC(=O)Nc1cccc(NC(=O)c2cc(-c3cccnc3)nc3ccc(Br)cc23)c1 | i | 62* | 21 | i | 3 | -26
CC(C)N1CC=C2C(C#N)=C(N)C(C#N)(C#N)[C@H](c3ccoc3)[C@H]2C1 | i | · | · | · | · | ·
Cc1ccc(Oc2nc3c(c(=O)n(Cc4ccccc4F)c(=O)n3C)n2C)cc1 | i | 50* | 20 | i | 2 | 40
O=c1oc2c(CN3CCN(CCO)CC3)c(O)ccc2cc1-c1ccccn1 | i | -10 | 1 | i | 71* | -15
SMILES | ANO1 block | TAAR1 antagonist | TAAR1 agonist | ANO1 activ | CRFR2-BP ag | CRFR2-BP antag
S=C(NCc1ccco1)Nc1ccc(Cl)c(Cl)c1 | 25* | 1 | 10 | i | 9 | 17
Cc1cc(C)n(CC(=O)c2cccc(N)c2)n1 | i | -19 | 0 | i | 3 | -20
CC(C)c1ccc(/C=C/C(=O)NC(=S)Nc2ccc(CN3CCOCC3)cc2)cc1 | i | 67* | 7 | i | -2 | -35
Cc1ccc(CN2CCN(/N=C/c3sccc3C)CC2)c(C)c1 | i | -16 | -1 | i | 0 | -19
COc1cccc(C(C)(O)c2nc(-c3cnc4ccccc4c3)cs2)c1 (stereo not given) | · | 35 | 4 | · | · | ·
CC(C)(C)OC(=O)N[C@@H](C(=O)OC(C)(C)C)c1ccc2c(c1)OCO2 | · | -4 | 2 | i | 0 | 3
Cc1c(CCCN)c2ccccc2n1Cc1ccccc1 | i | -11 | 26 | i | -2 | -7
CC1C(=O)N(Cc2ccccc2F)c2ccccc2N1C(=O)c1c(F)cccc1F (stereo not given) | i | 52* | 5 | i | -7 | 37
Fc1cccc(NC(=S)NCCc2ccccc2)c1 | i | -13 | 29 | i | 0 | 16
O=C(NCCc1nnc2ccc(N3CCCCCC3)nn12)c1ccccc1F | i | -2 | 1 | i | 0 | 17
COc1ccc2cc(C#N)c(N3CCOCC3)nc2c1 | i | 34 | 11 | i | -7 | 10
O=C(N/N=C/C=C\c1ccccc1[N+](=O)[O-])c1ccccn1 | i | 0 | 3 | i | 0 | -2
Cc1[nH]c2ccccc2c1C(=O)CN1C(=O)NC2(CC(C)CC(C)(C)C2)C1=O (stereo not given) | i | 53* | 17 | i | 16 | -32
Clc1cccc(Cl)c1/C=C/c1nc2ccccc2[nH]1 | 25* | · | · | i | -2 | 19
Cc1cccc(C)c1NC(=O)COC(=O)c1ccc2c(c1)OCO2 | i | -13 | 0 | i | 7 | 10

Assay outcomes (PubChem BioAssay)
